A short description of series [1]: Induction of oxidative burst in polymorphonuclear leukocytes (unknown origin) isolated from buffy coat after 40 mins by fluorescence assay. It is filed as functional, cell-based. Summed up: (§1)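 PMN isolated and purified from fresh buffy coats, then incubated 40 min at ambient temperature with titrated compound (top concentration 10 µM) premixed with hydroethidine. Respiratory burst read as fluorescence in relative light units, emission 579 nm, excitation 485 nm. EC50 and Emax are expressed relative to the maximum effect of the ingenol mebutate reference.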

Series [2] concerns Keratinocyte. The series can be described thus: Induction of TNFalpha release in human primary epidermal keratinocytes after 6 hrs. It is filed as functional, cell-based. The essentials:
(§2)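 Human adult log-phase primary epidermal keratinocytes subcultured at 10,000 cells/well. Incubated with titrated compound for 6 h at 37 °C in humidified 95% air/5% CO2. Secreted cytokines quantified on 4-spot cytokine plates. EC50 is the concentration giving 50% of the maximum effect of the ingenol mebutate reference. Emax is maximal response relative to that reference.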

In series [3] the test system is Keratinocyte. Kind of series: Induction of IL-8 release in human primary epidermal keratinocytes after 6 hrs by HTRF assay relative to ingenol mebutate. The class given is functional. A general note: In TR-FRET formats the signal depends on donor and acceptor labels being close together.
In series [4] the test system is Keratinocyte. The series can be described thus: Induction of TNFalpha release in human primary epidermal keratinocytes after 6 hrs relative to ingenol mebutate. The class given is functional. The essentials:
as §2

Series [5] has as its system Keratinocyte. The series can be described thus: Induction of IL-8 release in human primary epidermal keratinocytes after 6 hrs by HTRF assay. The class given is functional, cell-based.
Series [6] concerns the target Protein kinase C delta type (Homo sapiens, UniProt Q05655). Kind of series: Activation of PKCdelta (unknown origin) using phosphatidylserine […]. The essentials:
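PKCdelta assayed in vitro by phosphorylation of a PKC peptide substrate, with 0.05 mg/mL phosphatidylserine and no diacylglycerol so stimulation could be seen. Compounds serially diluted at semilogarithmic intervals, twelve points from 10 µM. Reaction started by adding ATP.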

Series [7] is described as follows: Chemical stability of the compound in aqueous buffer assessed as drug recovery after 16 hrs at pH 7.4 by HPLC analysis. The class given is physicochemical. The note with it: read-out: Drug recovery. The essentials: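 DMSO stock diluted with pre-heated (37 °C) aqueous buffer pH 7.4 to at most 30% v/v organic content, then shaken. Held in the HPLC autosampler at 37 °C, first injected within 5 min, then injected repeatedly over 16 h. Recovery taken from the fall in compound peak area, UV detection normally at 270 nm.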

A short description of series [8]: Induction of necrosis in human HeLa cells after 30 mins by resazurin assay. It is filed as cell-based. To be noted: read-out: LC50. Summed up:
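HeLa cells exposed to increasing ester concentrations up to 400 µM for 30 min at 37 °C. Remaining metabolic activity then read with a resazurin-based dye. LC50 is the concentration causing 50% loss of metabolic activity.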

Series [9] in a line: Dissociation constant, pKa of the compound. The class given is physicochemical.
Series [10] in a line: Induction of oxidative burst in polymorphonuclear leukocytes (unknown origin) isolated from buffy coat at 10 uM after 40 mins by fluorescence assay relative to ingenol mebutate. The class given is functional. Summed up: as §1
Series [11] relates to Keratinocyte. The series can be described thus: Induction of TNFalpha release in human primary epidermal keratinocytes after 6 hrs in presence of PKC inhibitor bisindolylmaleimide 1. It is filed as functional, cell-based.
In series [12] the test system is Keratinocyte. Kind of series: Induction of IL-8 release in human primary epidermal keratinocytes after 6 hrs by HTRF assay in presence of PKC inhibitor bisindolylmaleimide 1. The class given is functional, cell-based.
The nature of series [13]: Induction of oxidative burst in polymorphonuclear leukocytes (unknown origin) isolated from buffy coat at 10 uM after 40 mins by fluorescence assay in presence of PKC inhibitor bisindolylmaleimide 1. The class given is functional, cell-based.

Calls of active or inactive are those of the source. The calls are words filed in the database; no cut-off is given here.

Chain of Protein kinase C delta type (Q05655 whole entry): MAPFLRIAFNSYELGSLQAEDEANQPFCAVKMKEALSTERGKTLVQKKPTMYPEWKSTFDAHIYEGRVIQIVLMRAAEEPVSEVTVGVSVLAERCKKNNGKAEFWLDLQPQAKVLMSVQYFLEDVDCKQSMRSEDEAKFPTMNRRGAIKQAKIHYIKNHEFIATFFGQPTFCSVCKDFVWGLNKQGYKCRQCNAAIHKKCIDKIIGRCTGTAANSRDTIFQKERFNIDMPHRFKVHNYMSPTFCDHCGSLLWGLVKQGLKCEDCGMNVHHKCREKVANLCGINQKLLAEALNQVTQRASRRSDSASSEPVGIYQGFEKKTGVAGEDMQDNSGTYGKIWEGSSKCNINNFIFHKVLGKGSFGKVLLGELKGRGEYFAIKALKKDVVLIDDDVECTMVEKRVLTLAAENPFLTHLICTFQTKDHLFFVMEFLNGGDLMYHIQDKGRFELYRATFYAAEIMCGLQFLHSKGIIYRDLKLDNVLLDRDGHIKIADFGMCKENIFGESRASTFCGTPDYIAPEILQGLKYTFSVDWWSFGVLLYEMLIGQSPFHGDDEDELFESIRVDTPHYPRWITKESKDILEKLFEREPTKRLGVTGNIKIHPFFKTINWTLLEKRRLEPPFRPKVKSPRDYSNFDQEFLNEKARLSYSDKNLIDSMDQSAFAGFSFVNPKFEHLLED

By EC50 is commonly meant the concentration that produces a half-maximal response. A word on the Emax: it is the greatest response seen or fitted, relative to the assay's reference. For the compound `C/C=C(/C)C(=O)O[C@H]1C(C)=C[C@@]23C(=O)[C@H]([C@H]4[C@@H](C[C@H]2C)C4(C)C)[C@H](F)C(CO)=C[C@]13O`, the EC50 in series [1] was 1240 nM; with Keratinocyte [2] it was 1210 nM; with Keratinocyte [5] it was 1130 nM; in [6], “Not Active”. Moreover, the Emax with Keratinocyte [3] is 57%; in the series with Keratinocyte [4] it was 67%. Moreover, the remaining at 16 h in [7] was greater than 95%.

The pKa is the negative logarithm of the acid dissociation constant. For the compound `C/C=C(\C)C(=O)O[C@H]1C(C)=C[C@]23C(=O)[C@@H](C=C(CO)[C@@H](O)[C@]12O)[C@H]1[C@@H](C[C@H]3C)C1(C)C`, the EC50 came out at 7.5 nM in [1] and 112 nM in the series on Keratinocyte [5]. The maximal effect (Emax) is 75% in the series on Keratinocyte [3] and 81% in the series on Keratinocyte [4]. In addition, in series [8], the CC50 at 0.5 h is 237000 nM. In series [9], this compound gave a pKa of 5.02. The same compound came in with an Emax at 10 µM in [10] of 92%. For the same compound, the remaining at 16 h in series [7] was found to be 45%.

For `C/C=C(/C)C(=O)O[C@H]1C(C)=C[C@]23C(=O)[C@@H](C=C(CO)[C@@H](O)[C@]12O)[C@H]1[C@@H](C[C@H]3C)C1(C)C` [INGENOL MEBUTATE], the EC50 in series [1] amounted to 8.7 nM; in the series with Keratinocyte [2], 11.2 nM; with Keratinocyte [5], 10.3 nM; in series [6] (read-out: EC50) it was 4.1 nM. The CC50 at 0.5 h in series [8] is 230000 nM. The result (in the series on Keratinocyte [11]; with Keratinocyte [12]; in [13]) was inactive. Moreover, in series [7], the remaining at 16 h was determined as 60%.

Take `C/C=C(/C(=O)O[C@H]1C(C)=C[C@]23C(=O)[C@@H](C=C(CO)[C@@H](O)[C@]12O)[C@H]1[C@@H](C[C@H]3C)C1(C)C)c1ccccc1`: the half-maximal effective concentration (EC50) was found to be 7.4 nM in [1], 4.9 nM in the series on Keratinocyte [2], 3.8 nM in the series with Keratinocyte [5] and 5.2 nM in [6] (read-out: EC50). In addition, the Emax turned out to be 97% in the series with Keratinocyte [3] and 110% in the series with Keratinocyte [4]. Besides, the CC50 at 0.5 h in series [8] stood at 103000 nM. Further, in series [10], the Emax at 10 µM turned out to be 126%. The remaining at 16 h in series [7] turned out to be 72%.

The compound `C/C=C(/C)C(=O)O` had a pKa in series [9] of 4.3.

Take `CC1=C[C@]23C(=O)[C@@H](C=C(CO)[C@@H](O)[C@]2(O)[C@H]1OC(=O)C(C)=C(C)C)[C@H]1[C@@H](C[C@H]3C)C1(C)C`: the EC50 came out at 5.9 nM in [1], 8 nM with Keratinocyte [2], 8.6 nM in the series on Keratinocyte [5] and 5.3 nM in series [6] (read-out: EC50). In addition, the Emax in the series with Keratinocyte [3] is 102%; with Keratinocyte [4], 97%. The CC50 at 0.5 h in [8] came out at 174000 nM. Moreover, the Emax at 10 µM in [10] amounted to 106%. Further, the remaining at 16 h in [7] was 75%.

With `CCCCCCCCCC(=O)O[C@H]1C(C)=C[C@]23C(=O)[C@@H](C=C(CO)[C@@H](O)[C@]12O)[C@H]1[C@@H](C[C@H]3C)C1(C)C`, the EC50 was determined as 10 nM in [1], 11 nM in the series on Keratinocyte [2], 8 nM with Keratinocyte [5] and 5.3 nM in series [6] (read-out: EC50). Moreover, the Emax in the series with Keratinocyte [3] was determined as 94%; with Keratinocyte [4] it was 96%. The CC50 at 0.5 h in series [8] is 117000 nM. In addition, the Emax at 10 µM in series [10] turned out to be 137%.

Take `CCCCCCCCCCCCCCCC(=O)O[C@H]1C(C)=C[C@]23C(=O)[C@@H](C=C(CO)[C@@H](O)[C@]12O)[C@H]1[C@@H](C[C@H]3C)C1(C)C`: the EC50 in [1] was 28 nM; in the series with Keratinocyte [2] it was 8.4 nM; in the series with Keratinocyte [5], 7.3 nM; in [6] (read-out: EC50), 4.7 nM. For the same compound, the maximum response (Emax) in the series with Keratinocyte [3] came to 109%; in the series with Keratinocyte [4], 115%. Moreover, the CC50 at 0.5 h in [8] is 400000 nM. The Emax at 10 µM in series [10] came out at 106%.

Consider `CC1=C[C@]23C(=O)[C@@H](C=C(CO)[C@@H](O)[C@]2(O)[C@H]1OC(=O)C1(C)CCCCC1)[C@H]1[C@@H](C[C@H]3C)C1(C)C`, for which the EC50 in [1] worked out at 7.6 nM; with Keratinocyte [2], 13 nM; in the series with Keratinocyte [5] it was 22 nM; in [6] (read-out: EC50), 2.9 nM. The Emax in the series on Keratinocyte [3] was determined as 52%; in the series on Keratinocyte [4], 62%. The CC50 at 0.5 h in series [8] came to 61000 nM. Besides, in [10], the Emax at 10 µM worked out at 127%. Further, in [7], the remaining at 16 h is 70%.

As to `CC1=C[C@]23C(=O)[C@@H](C=C(CO)[C@@H](O)[C@]2(O)[C@H]1OC(=O)/C(C)=C\c1ccc(C)cc1)[C@H]1[C@@H](C[C@H]3C)C1(C)C`, the EC50 worked out at 5.9 nM in series [1], 3.1 nM with Keratinocyte [2] and 2.1 nM with Keratinocyte [5]. Also, the Emax turned out to be 87% with Keratinocyte [3] and 101% with Keratinocyte [4]. Besides, the CC50 at 0.5 h in [8] came to 109000 nM. Moreover, in [10], the Emax at 10 µM was determined as 126%. Moreover, the remaining at 16 h in series [7] is 45%.

For `CCC(CC)C(=O)O[C@H]1C(C)=C[C@]23C(=O)[C@@H](C=C(CO)[C@@H](O)[C@]12O)[C@H]1[C@@H](C[C@H]3C)C1(C)C`, the EC50 is 6.3 nM in [1], 27 nM in the series on Keratinocyte [2], 43 nM in the series on Keratinocyte [5] and 4.5 nM in series [6] (read-out: EC50). Also, the values for the maximal effect (Emax) with Keratinocyte [3] and in the series on Keratinocyte [4] were 59% and 62%, respectively. Further, in series [8], the CC50 at 0.5 h was found to be 86000 nM. In [10], the Emax at 10 µM was determined as 109%. The remaining at 16 h in series [7] is 60%.

Turning to `C=C(C)C(=O)O[C@H]1C(C)=C[C@]23C(=O)[C@@H](C=C(CO)[C@@H](O)[C@]12O)[C@H]1[C@@H](C[C@H]3C)C1(C)C`, the results for the EC50 (in series [1]; with Keratinocyte [2]; in the series with Keratinocyte [5]) were 6.1 nM, 213 nM and 246 nM, respectively. The values for the Emax with Keratinocyte [3] and with Keratinocyte [4] were 74% and 77%, respectively. In [8], the CC50 at 0.5 h came to 406000 nM. Besides, the Emax at 10 µM in [10] is 114%. In series [7], the remaining at 16 h amounted to 20%.

On to `CO/N=C(\C(=O)O[C@H]1C(C)=C[C@]23C(=O)[C@@H](C=C(CO)[C@@H](O)[C@]12O)[C@H]1[C@@H](C[C@H]3C)C1(C)C)c1ccccc1`, for which the EC50 was 49 nM in series [1], 1600 nM in the series on Keratinocyte [2], 147 nM with Keratinocyte [5] and 10.6 nM in series [6] (read-out: EC50). Besides, the Emax with Keratinocyte [3] stood at 54%; in the series on Keratinocyte [4], 52%. For the same compound, the CC50 at 0.5 h in series [8] came out at 92000 nM. Also, the Emax at 10 µM in [10] turned out to be 120%. The remaining at 16 h in series [7] amounted to 68%.

For the origin of these results see ChEMBL document CHEMBL2429727, “Syntheses, biological evaluation and SAR of ingenol mebutate analogues for treatment of actinic keratosis and non-melanoma skin cancer” (Bioorg Med Chem Lett, 2013).
